# Screens deposited in PubChem by several laboratories.
# PTK2B oligo ant = blocks oligomerization of human Pyk2 in cells; z-score (the deposit names both 25 µM and 10 µM); 99,000 tested, 0.83% active; AID 1347419; Q293 cells, Pyk2 FERM NanoBiT luminescence; hits give low values;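 active means Z-score of -3 or lower, scaled per plate to the spread of control and sample wells; inactive means z-score above -3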;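 further: negative z-score means lost luminescence so less FERM oligomerization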
# HCT116 bCat-KO = beta-catenin-lacking colon tumor cell growth suppression; HCT116 beta-catenin knockout viability, CellTiter-Glo, 60 h; hits give low values; viability, % at 10 µM; 140,000 tested, 1.5% active; AID 818;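 active means viability at or under a set limit, the compound median less 4 SD, cut at about 6% in these data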;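 further: 0% = Hyamine 1622 control at 20 µM and 100% = untreated cell control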
# HCT116 PTEN-null = suppresses growth of cells with PTEN deletion | 140,000 tested, 1.2% active | HCT116 PTEN-null viability, CellTiter-Glo, 60 h; hits give low values | AID 827 | viability, % at 10 µM;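 active means viability at or below a set limit, 4 SD under the median of all tested compounds, cut at about 3.7% in these data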;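 further: PTEN knockout HCT116 line with beta catenin targeted HCT116 as companion control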
# H69AR inhibit = growth inhibitors of human H69AR lung tumor cells; viability, % at 10 µM; H69AR lung tumor viability, ATP luminescence, 72 h; hits give low values; 85,000 tested, 6% active;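 active means viability at or below 40%; inactive means viability above 40%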;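 further: multidrug resistant small cell line overexpressing MRP-1 efflux transporter; 100% = mean luminescence of untreated control wells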
# Fibroblast inh = blocks proliferation of human lung fibroblasts | viability, % at 10 µM | LL 47 human lung fibroblast viability, ATP luminescence; hits give low values | 85,000 tested, 1.1% active;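 active means viability at or below 50% in the single dose screen; inactive means viability above 50%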;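 further: compound exposure lasted 72 h before the ATP readout; 100% = median luminescence of untreated cell-only wells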
#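 material = human LL 47 lung fibroblast cells | dosing = compounds added from tenfold dosing solution, 0.1% DMSO final | timing = overnight cell rest, 72 h compound treatment at 37 °C | measured by = CellTiter-Glo luminescence measuring cellular ATP | evaluation = % viability versus median cells-only luminescence | control set = cell-only wells, no compound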
# HUVEC inhibit = blocks proliferation of human endothelial cells. HUVEC proliferation, CellTiter-Glo luminescence, 72 h; hits give low values. viability, % at 10 µM (by protocol). 86,000 tested, 1.1% active;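 active means viability at or below 30%; inactive means viability above 30%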;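 further: 100% = median luminescence of DMSO-only cell control wells on each plate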
# The depositor's hits bear a star; . = no result given. This is one part of a sample in which hits are shown more often than they occur.
SMILES,PTK2B oligo ant,HCT116 bCat-KO,HCT116 PTEN-null,H69AR inhibit,Fibroblast inh,HUVEC inhibit
Cc1csc2c(=O)n3c(nc12)CCCCC3,-0.6,99,100,100,97,99
Cc1nc(-c2ccc(NC(=O)CC(C)C)cc2)cs1,.,85,98,.,.,.
Cc1ccc(S(=O)(=O)N2CCC(C(=O)Nc3nnc(-c4ccco4)s3)CC2)cc1,0.19,92,100,38*,67,61
COc1ccc(-c2cc(C(F)(F)F)c3c(=O)n(-c4ccccc4)[nH]c3n2)cc1,-4.1*,95,89,58,104,72
COc1ccc(/C(N)=N/OC(=O)c2ccc(C)c([N+](=O)[O-])c2)cc1OC,0.03,99,107,24*,96,84
COc1cc(-c2c(C#N)c(N)nc3c2c(C)nn3-c2ccc(C)c(C)c2)cc(OC)c1OC,-3.4*,62,58,60,88,65
Cn1cc([N+](=O)[O-])c(C(=O)Nc2ccn(Cc3c(F)c(F)cc(F)c3F)n2)n1,0.07,3.0*,3.1*,.,.,.
COc1ccc(CCNC(=O)CSc2nncs2)cc1,.,101,106,.,.,.
O=C(COc1ccc(-c2nnco2)cc1)N1CCN(S(=O)(=O)c2ccc3ccccc3c2)CC1,0.63,79,78,36*,88,101
CC(C)(C)NC(=O)COC(=O)/C=C/c1ccc(F)cc1,.,105,91,.,.,.
COc1ccc(C2=Nn3c(nnc3-c3ccccn3)SC2)cc1,0.31,56,46,24*,88,82
CCOc1ccc(OCC)c(NC(=O)CN2CCN(c3cccc(C)c3)CC2)c1,0.43,88,93,71,98,106
O=C(Cc1ccccc1)NC(=S)Nc1ccc2oc(-c3ccccc3)nc2c1,.,86,81,.,.,.
CCc1c(C)sc(NC(=O)c2ccccc2[N+](=O)[O-])c1C(N)=O,.,105,99,.,.,.
c1ccc(CN2CCC(Nc3nc(-c4ccccc4)nc4ccccc34)CC2)cc1,-0.54,1.6*,1.6*,2.1*,5.4*,4.0*
CCOc1cc(N(CC)CC)ccc1/C=C(/C#N)c1nc2ccccc2[nH]1,-3.1*,65,61,.,.,.
Nc1oc2ccc(F)cc2c(=O)c1C=O,.,94,104,.,.,.
O=S(=O)(Nc1cccc(-c2nc3cccnc3s2)c1)c1ccc2c(c1)OCCO2,.,84,73,80,104,78
C=CCn1cnc2c(c1=O)c1nc3ccccc3nc1n2/N=C/c1cc(OC)c(OC)c(OC)c1,-2.1,0.8*,1.4*,8.9*,24*,39
COc1ccc(C(=O)NC(=S)Nc2cccc(Cl)c2N2CCOCC2)cc1[N+](=O)[O-],-1,60,61,.,.,.
CCN(CC)S(=O)(=O)c1ccc(OC)c(NC(=S)Nc2cccc(C)c2C)c1,.,92,96,.,.,.
Cc1cc(NC(=O)CC2CCCC2)n(-c2nc3ccccc3[nH]2)n1,-2,14,15,29*,.,59
Cc1ccc(-c2nn(C)c(=O)c3ccccc23)cc1CNC(=O)Cn1nc(-c2ccccc2)c2ccccc2c1=O,.,89,101,1.6*,99,86
Cc1ccc(-n2nnnc2-c2ccco2)cc1,-0.1,98,97,95,96,96
CCOC(=O)c1cc2sc(C)cc2n1CC(=O)NCc1ccc(F)cc1,-0.45,96,86,30*,95,67
Cc1nc([N+](=O)[O-])c(Br)n1CC(=O)c1ccc2ccccc2c1,-2.1,24,26,0.4*,56,42
O=[N+]([O-])c1ccc2nnn(O)c2c1,.,88,86,.,.,.
Cc1ccc2nc(N(CCCN(C)C)C(=O)c3cc4ccccc4oc3=O)sc2c1,.,84,90,.,.,.
COC1(OC)C(/C=C/c2ccc(Cl)cc2)C(C#N)(C#N)C1(OC)OC (stereo not given),-1.3,4.2*,3.0*,-0.4*,52,7.0*
O=C(Nc1ccc2nc(-c3ccc(Br)o3)[nH]c2c1)c1cccs1,0.96,84,70,38*,79,59
